Values joined by “and” are separate entries in the source; they are usually repeats but may differ in a detail not shown here. Equal values may be shown once. Blank lines part the entries; values can stand above or below the compound they belong to.
Columns and labels:
[1] = target: Voltage-dependent L-type calcium channel subunit alpha-1C (Rattus norvegicus, UniProt P22002); assay: In vitro inhibition of K+ induced contractions of the isolated rat aorta.; assay type: functional, tissue-based
Rattus norvegicus = species on record: Rattus norvegicus; assay: In vitro inhibition of veratridine induced rat myocardiac cell death.; assay type: functional
[2] = target: T1, Seed linoleate 13S-lipoxygenase-1 (Glycine max) (UniProt P08170); assay: In vitro inhibition of rabbit LDL oxidation by soybean lipoxygenase.; assay type: functional; design: scale not given: the % may be the effect or the level left
T1 sequence (whole entry): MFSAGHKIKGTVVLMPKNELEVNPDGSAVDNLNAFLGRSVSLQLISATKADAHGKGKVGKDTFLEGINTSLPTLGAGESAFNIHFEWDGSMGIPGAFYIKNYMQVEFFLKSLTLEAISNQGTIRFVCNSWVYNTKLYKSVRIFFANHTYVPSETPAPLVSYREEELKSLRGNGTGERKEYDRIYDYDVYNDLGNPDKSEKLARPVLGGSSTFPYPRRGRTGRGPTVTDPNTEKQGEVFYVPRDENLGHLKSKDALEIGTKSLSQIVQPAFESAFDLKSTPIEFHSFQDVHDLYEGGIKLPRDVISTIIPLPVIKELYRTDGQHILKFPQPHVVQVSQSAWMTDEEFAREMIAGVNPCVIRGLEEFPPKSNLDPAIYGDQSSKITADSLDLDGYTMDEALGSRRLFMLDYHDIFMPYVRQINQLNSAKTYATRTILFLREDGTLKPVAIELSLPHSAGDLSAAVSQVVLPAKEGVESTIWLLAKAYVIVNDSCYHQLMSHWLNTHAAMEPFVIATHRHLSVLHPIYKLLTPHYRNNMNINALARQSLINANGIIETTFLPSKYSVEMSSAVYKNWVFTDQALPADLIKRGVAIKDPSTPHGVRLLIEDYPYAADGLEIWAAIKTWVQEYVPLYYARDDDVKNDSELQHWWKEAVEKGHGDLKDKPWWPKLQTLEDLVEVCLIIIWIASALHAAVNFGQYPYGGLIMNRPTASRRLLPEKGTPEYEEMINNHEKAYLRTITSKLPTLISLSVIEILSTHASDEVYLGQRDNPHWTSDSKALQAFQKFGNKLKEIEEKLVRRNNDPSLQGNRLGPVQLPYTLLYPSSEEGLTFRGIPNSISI
In short: (§1)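 Compound added to rabbit LDL (Havel method), then soybean lipoxygenase type-IS at 40 μg/mL final. Incubated 24 h at 37 °C in a CO2 incubator. Oxidized LDL separated by gel-permeation chromatography, and fluorescence of the LDL fraction read at ex 360/em 430 nm. Expressed as percent of control.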

[3] = target: T1, Seed linoleate 13S-lipoxygenase-1 (Glycine max); assay: In vitro inhibition of rabbit LDL oxidation by soybean lipoxygenase at 5 uM; assay type: functional; in short: as §1
[4] = target: T1, Seed linoleate 13S-lipoxygenase-1 (Glycine max); assay: In vitro inhibition of rabbit LDL oxidation by soybean lipoxygenase at 0.5 uM; assay type: functional; in short: as §1

Chain of Voltage-dependent L-type calcium channel subunit alpha-1C (P22002 whole entry): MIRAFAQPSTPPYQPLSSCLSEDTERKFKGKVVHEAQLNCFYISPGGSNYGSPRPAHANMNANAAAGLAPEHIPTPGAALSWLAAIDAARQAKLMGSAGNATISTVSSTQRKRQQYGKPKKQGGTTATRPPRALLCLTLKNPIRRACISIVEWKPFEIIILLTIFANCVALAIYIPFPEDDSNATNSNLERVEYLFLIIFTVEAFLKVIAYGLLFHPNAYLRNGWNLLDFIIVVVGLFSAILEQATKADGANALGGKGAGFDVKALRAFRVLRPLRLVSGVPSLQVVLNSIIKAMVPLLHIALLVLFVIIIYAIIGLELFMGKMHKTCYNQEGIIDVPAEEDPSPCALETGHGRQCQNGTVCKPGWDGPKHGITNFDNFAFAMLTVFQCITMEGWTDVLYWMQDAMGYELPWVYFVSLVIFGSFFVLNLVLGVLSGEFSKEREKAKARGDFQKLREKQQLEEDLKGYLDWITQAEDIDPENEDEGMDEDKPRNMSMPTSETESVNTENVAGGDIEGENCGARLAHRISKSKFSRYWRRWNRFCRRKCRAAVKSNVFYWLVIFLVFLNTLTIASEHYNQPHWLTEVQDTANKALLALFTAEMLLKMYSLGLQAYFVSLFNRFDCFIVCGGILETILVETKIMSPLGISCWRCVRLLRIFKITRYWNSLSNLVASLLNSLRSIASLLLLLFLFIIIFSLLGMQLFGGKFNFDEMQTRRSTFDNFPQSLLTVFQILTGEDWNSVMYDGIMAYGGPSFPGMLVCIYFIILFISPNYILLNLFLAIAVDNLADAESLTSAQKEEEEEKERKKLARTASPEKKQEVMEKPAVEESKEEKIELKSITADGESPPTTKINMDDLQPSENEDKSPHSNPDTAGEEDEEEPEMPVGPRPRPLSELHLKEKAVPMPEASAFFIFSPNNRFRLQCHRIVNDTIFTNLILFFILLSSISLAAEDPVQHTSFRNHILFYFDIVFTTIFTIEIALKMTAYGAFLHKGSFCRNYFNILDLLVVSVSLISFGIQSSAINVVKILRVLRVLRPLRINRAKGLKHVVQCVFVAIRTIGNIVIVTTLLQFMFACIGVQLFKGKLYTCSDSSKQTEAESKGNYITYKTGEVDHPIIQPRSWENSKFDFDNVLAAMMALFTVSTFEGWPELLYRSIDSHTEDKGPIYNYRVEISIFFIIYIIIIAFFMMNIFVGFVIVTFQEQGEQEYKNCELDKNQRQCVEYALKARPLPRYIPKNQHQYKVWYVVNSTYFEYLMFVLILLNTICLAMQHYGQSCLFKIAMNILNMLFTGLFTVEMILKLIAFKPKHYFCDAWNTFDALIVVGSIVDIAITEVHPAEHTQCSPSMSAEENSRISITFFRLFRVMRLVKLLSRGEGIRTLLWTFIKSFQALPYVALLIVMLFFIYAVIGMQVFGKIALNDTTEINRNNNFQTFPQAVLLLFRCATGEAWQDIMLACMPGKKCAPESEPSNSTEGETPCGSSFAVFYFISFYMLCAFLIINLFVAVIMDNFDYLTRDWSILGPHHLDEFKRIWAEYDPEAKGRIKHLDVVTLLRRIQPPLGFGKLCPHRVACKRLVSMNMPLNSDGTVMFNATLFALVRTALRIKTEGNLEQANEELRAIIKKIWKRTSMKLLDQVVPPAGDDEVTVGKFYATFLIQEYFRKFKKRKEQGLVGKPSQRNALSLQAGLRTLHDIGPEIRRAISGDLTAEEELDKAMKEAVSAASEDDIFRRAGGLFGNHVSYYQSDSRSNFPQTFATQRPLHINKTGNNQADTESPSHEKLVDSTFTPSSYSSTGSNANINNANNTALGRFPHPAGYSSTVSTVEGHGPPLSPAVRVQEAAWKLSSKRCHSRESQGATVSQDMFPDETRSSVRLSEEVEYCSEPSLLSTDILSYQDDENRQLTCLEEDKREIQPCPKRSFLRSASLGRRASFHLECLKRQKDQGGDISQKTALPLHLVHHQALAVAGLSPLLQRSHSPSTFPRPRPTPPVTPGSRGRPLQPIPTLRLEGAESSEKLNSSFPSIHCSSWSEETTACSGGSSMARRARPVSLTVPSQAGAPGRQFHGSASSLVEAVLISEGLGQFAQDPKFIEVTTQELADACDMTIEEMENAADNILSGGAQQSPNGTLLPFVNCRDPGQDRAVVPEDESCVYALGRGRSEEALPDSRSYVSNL

Compound: CN(c1nc2ccccc2s1)C1CCN(CCCCOc2ccc(F)cc2)CC1
IC50 [1]: 760 nM
IC>80 (Rattus norvegicus): 0.032 µM

Compound: CN(CCCN1C(=O)CSC1c1cc(C(C)(C)C)c(O)c(C(C)(C)C)c1)CC(O)COc1ccc2c(c1)OCO2 (centres undefined)
IC50 [1]: 430 nM

Compound: CC(C)(C)c1cc(C2SCC(=O)N2CCCN2CCC(Cc3ccccc3)CC2)cc(C(C)(C)C)c1O (centres undefined)
IC50 [1]: 210 nM
IC>80 (Rattus norvegicus): 0.32 µM

Compound: COc1ccc(OCCN(C)CCCN2C(=O)CSC2c2cc(C(C)(C)C)c(O)c(C(C)(C)C)c2)cc1OC (centres undefined)
IC50 [1]: 180 nM
IC>80 (Rattus norvegicus): 1 µM

Compound: COc1ccc(OCCN(C)CCCN2C(=O)CSC2c2cc(C(C)(C)C)c(O)c(C(C)(C)C)c2)cc1 (centres undefined)
IC50 [1]: 230 nM

Compound: COc1cc(OCCN(C)CCCN2C(=O)CSC2c2cc(C(C)(C)C)c(O)c(C(C)(C)C)c2)cc(OC)c1OC (centres undefined)
IC50 [1]: 300 nM

Compound: Cc1cc(C(C)(C)C)c(O)c(C(C)(C)C)c1
Control [2]: 19.7% and 0.9%

Compound: COc1cc2c(cc1OC)CN(CCCN1C(=O)CSC1c1cc(C(C)(C)C)c(O)c(C(C)(C)C)c1)CC2 (centres undefined)
IC50 [1]: 200 nM
IC>80 (Rattus norvegicus): 1 µM

Compound: Cc1c(C)c2c(c(C)c1O)CC[C@@](C)(CCC[C@H](C)CCC[C@H](C)CCCC(C)C)O2
LDL oxidation remaining (% of control) [3]: 13.2%
LDL oxidation, % of control [4]: 60.2%

Compound: CN(CCCN1C(=O)CSC1c1cc(C(C)(C)C)c(O)c(C(C)(C)C)c1)CCOc1ccc2c(c1)OCO2 (centres undefined)
IC50 [1]: 62 nM
LDL oxidation remaining (% of control) [3]: 3%
LDL oxidation, % of control [4]: 12.9%
IC>80 (Rattus norvegicus): 0.32 µM

Compound: COc1ccc(CCN(C)CCCN2C(=O)CSC2c2cc(C(C)(C)C)c(O)c(C(C)(C)C)c2)cc1OC (centres undefined)
IC50 [1]: 93 nM
LDL oxidation remaining (% of control) [3]: 0.6%
LDL oxidation, % of control [4]: 8.7%
IC>80 (Rattus norvegicus): 1 µM

Compound: COc1ccc(CN(C)CCCN2C(=O)CSC2c2cc(C(C)(C)C)c(O)c(C(C)(C)C)c2)cc1OC (centres undefined)
IC>80 (Rattus norvegicus): 1 µM

Compound: COc1ccc([C@@H]2Sc3ccccc3N(CCN(C)C)C(=O)[C@@H]2OC(C)=O)cc1 [DILTIAZEM]
LDL oxidation remaining (% of control) [3]: 111%
LDL oxidation, % of control [4]: 109%
IC>80 (Rattus norvegicus): >10 µM

Compound: CN(CCCN1C(=O)CSC1c1cc(C(C)(C)C)c(O)c(C(C)(C)C)c1)CC(O)COc1ccccc1 (centres undefined)
IC50 [1]: 420 nM

Compound: CN(c1nc2ccccc2s1)C1CCN(CCCN2C(=O)CSC2c2cc(C(C)(C)C)c(O)c(C(C)(C)C)c2)CC1 (centres undefined)
IC50 [1]: 230 nM
LDL oxidation remaining (% of control) [3]: 4.9%
LDL oxidation, % of control [4]: 25.8%
IC>80 (Rattus norvegicus): 1 µM

The remaining lines, values ahead:

IC50 [1]: 600 nM
Compound: CN(CCCN1C(=O)CSC1c1cc(C(C)(C)C)c(O)c(C(C)(C)C)c1)Cc1ccccc1 (centres undefined)

IC50 [1]: 1500 nM
Compound: CN(C)CCCN1C(=O)CSC1c1cc(C(C)(C)C)c(O)c(C(C)(C)C)c1 (centres undefined)

IC50 [1]: 1200 nM
Compound: CN(CCCN1C(=O)CSC1c1cc(C(C)(C)C)c(O)c(C(C)(C)C)c1)CC1CC1 (centres undefined)

IC50 [1]: 4400 nM
Compound: CC(C)(C)c1cc(C2SCC(=O)N2CCCN)cc(C(C)(C)C)c1O (centres undefined)

IC50 [1]: 250 nM
Compound: CN(CCCN1C(=O)CSC1c1cc(C(C)(C)C)c(O)c(C(C)(C)C)c1)Cc1ccc2c(c1)OCO2 (centres undefined)

IC50 [1]: 840 nM
Compound: CCOCCN(C)CCCN1C(=O)CSC1c1cc(C(C)(C)C)c(O)c(C(C)(C)C)c1 (centres undefined)

IC50 [1]: 1700 nM
Compound: CN(C)CCN(C)CCCN1C(=O)CSC1c1cc(C(C)(C)C)c(O)c(C(C)(C)C)c1 (centres undefined)

IC50 [1]: 2400 nM
Compound: CNCCCN1C(=O)CSC1c1cc(C(C)(C)C)c(O)c(C(C)(C)C)c1 (centres undefined)
